Measured values collected from several papers.
Lines come from different studies, so protocols differ. pEC50, pIC50, pKi: −log10 of the molar value.
OPRK1: Kappa-type opioid receptor (OPRK1, Homo sapiens, UniProt P41145)
PFF0160c: Dihydroorotate dehydrogenase (quinone), mitochondrial (PFF0160c, Plasmodium falciparum, UniProt Q08210)
CNR1: Cannabinoid receptor 1 (CNR1, Homo sapiens, UniProt P21554)

COc1ccc(C(=O)N[C@H]2CC[C@@]3(O)[C@H]4Cc5ccc(O)c6c5[C@@]3(CCN4CC3CC3)[C@H]2O6)s1 — pKi (OPRK1; ligand displacement, radioligand; cell membranes): 8.77
Cc1nn(C2CC2)c(=O)c2nn(C)c(Cc3ccc(C(F)(F)F)c(C#N)c3)c12 — pIC50 (PFF0160c; enzyme activity, inhibitor): 6.70
CCCCCn1c(O)c(N=NC(=O)c2ccccc2)c2ccccc21 — pKi (CNR1; ligand displacement, radioligand; cell membranes): 5.81
Cn1nc2c(=O)n(C3CC3)cnc2c1[C@@](O)(c1cnc(C(F)(F)F)c(Cl)c1)C(F)(F)F — pIC50 (PFF0160c; enzyme activity, inhibitor): 5.30
CCCCCc1cc(O)c2c(c1)OC(C)(C)c1ccc(C)cc1-2 — pKi (CNR1; cell-free assay): 6.55
CCn1ccc2c(Cc3ccc(C(F)(F)F)nc3)n(C)nc2c1=O — pIC50 (PFF0160c; enzyme activity, inhibitor): 5.80
NC(=O)c1ccc(C(=O)N[C@H]2CC[C@@]3(O)[C@H]4Cc5ccc(O)c6c5[C@@]3(CCN4CC3CC3)[C@H]2O6)s1 — pKi (OPRK1; ligand displacement, radioligand; cell membranes): 8.72
CCn1cc(C2CC2)c2c(Cc3ccc(C(F)(F)F)c(F)c3)n(C)nc2c1=O — pIC50 (PFF0160c; enzyme activity, inhibitor): 7.90
COC(=O)[C@@H](NC(=O)c1nn(Cc2ccc(F)cc2)c2ccccc12)C(C)C — pEC50 (CNR1; β-arrestin recruitment, agonist): 7.70
CC(=O)Nc1ccc(C(=O)N[C@H]2CC[C@@]3(O)[C@H]4Cc5ccc(O)c6c5[C@@]3(CCN4CC3CC3)[C@H]2O6)s1 — pKi (OPRK1; ligand displacement, radioligand; cell membranes): 8.30
CNC(=O)c1ccc(-c2cnn3ccc(C(=O)N(C)c4ccc(Cl)c(C(=O)OC)c4)cc23)cc1 — pIC50 (Serine/threonine-protein kinase WNK1 (WNK1, Homo sapiens, UniProt Q9H4A3); enzyme activity, inhibitor): < 4.52
O=C(N[C@H]1CC[C@@]2(O)[C@H]3Cc4ccc(O)c5c4[C@@]2(CCN3CC2CC2)[C@H]1O5)c1ccc(F)s1 — pKi (OPRK1; ligand displacement, radioligand; cell membranes): 8.66
CCNC(=O)c1nn(C)c(Cc2ccc(C(F)(F)F)nc2)c1C — pIC50 (PFF0160c; enzyme activity, inhibitor): 5.28
O=C(N=Nc1c(O)n(CCCCCF)c2ccccc12)c1ccccc1 — pKi (CNR1; ligand displacement, radioligand; cell membranes): 5.65
NS(=O)(=O)c1ccc(C(=O)N[C@H]2CC[C@@]3(O)[C@H]4Cc5ccc(O)c6c5[C@@]3(CCN4CC3CC3)[C@H]2O6)s1 — pKi (OPRK1; ligand displacement, radioligand; cell membranes): 8.41
